Experimental data collected from several papers.
Compare with care: the assays were run in different laboratories.
Target: Dual specificity tyrosine-phosphorylation-regulated kinase 3 (DYRK3, Homo sapiens, UniProt O43781)

Structure (SMILES) | effect on | action | technique | tested at | measurement | value
O=C(O)c1ccc2c(c1)nc(NCc1ccccc1)c1ccncc12 | enzyme activity | inhibitor | radiometric | 1 µM | remaining activity | 21%
COc1cc(Nc2cnc(C#N)c(O[C@H](C)CN(C)C)n2)ncc1-c1cnn(C)c1 | enzyme activity | inhibitor | radiometric | 1 µM | remaining activity | 98%
COc1cc2ncnc(Nc3ccc(Oc4ccccc4)cc3C)c2cc1OC | enzyme activity | inhibitor |  | 1 µM | inhibition | 1%
O=C(O)c1ccc2c(c1)nc(NCCc1cccc(F)c1)c1ncncc12 | enzyme activity | inhibitor | radiometric | 1 µM | remaining activity | 17%
CCCS(=O)(=O)Nc1ccc(F)c(C(=O)c2c[nH]c3ncc(-c4ccc(Cl)cc4)cc23)c1F | enzyme activity | inhibitor |  | 1 µM | inhibition | < 10%
N#CCCc1ccc2c(c1)-c1[nH]c3ccc([N+](=O)[O-])cc3c1CC(=O)N2 | cell-free assay |  |  | 0.5 µM | remaining signal | 97.6%
COc1cc(/C=C/C(=O)CC(=O)/C=C/c2ccc(O)c(OC)c2)ccc1O | enzyme activity | inhibitor |  | 1 µM | activity vs control | 11%
Cn1cnc(Br)c1C1=CN(c2ncnc3[nH]cnc23)CCS1 | enzyme activity | inhibitor | radiometric | 50 nM | inhibition | 49.8%
O=C1Nc2ccc(Cl)cc2C1=Cc1cc(Cl)c(O)c(Cl)c1 | cell-free assay |  |  | 0.5 µM | remaining signal | 91.8%
O=C(O)c1ccc2c(c1)nc(Nc1cccc(F)c1)c1ncncc12 | enzyme activity | inhibitor | radiometric | 1 µM | remaining activity | 9%
CN(c1ncccc1CNc1nc(Nc2ccc3c(c2)CC(=O)N3)ncc1C(F)(F)F)S(C)(=O)=O | enzyme activity | inhibitor |  | 1 µM | inhibition | 66.8%
O=C(O)c1ccc2c(c1)nc(NCc1ccccc1)c1ncncc12 | enzyme activity | inhibitor | radiometric | 1 µM | remaining activity | 31%
COc1cc(-c2cc(-c3ccc(N4CCNCC4)cc3)cnc2C)cc(OC)c1OC | enzyme activity | inhibitor |  | 0.1 µM | inhibition | 1%
